# Test results from ChEMBL document CHEMBL1817553, “Synthesis and biological evaluation of Matijing-Su derivatives as potent anti-HBV agents” (Bioorg Med Chem, 2011).
# Calls of active or inactive are those of the source. The calls are words filed in the database; no cut-off is given here. Square brackets hold non-standard residues; d marks the D form. Peptide text beside a SMILES is read from it. * marks the point of attachment. Phe(4-NO2) = N[C@@H](Cc1ccc([N+](=O)[O-])cc1)C(=O)O; 4Abz = Nc1ccc(C(=O)O)cc1; Propionyl = CCC(=O)*; Bz = O=C(c1ccccc1)*; ClAc = O=C(CCl)*
# Assays:
# [1] = Cytotoxicity against human HepG2(2.2.15) cells after 24 hours following 9 days of treatment by neutral red dye uptake assay; assay type: cell-based; conditions: read-out: TC50
# Summary of the method: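 2.2.15 cells grown to confluence were treated with compound as in the antiviral assay, with untreated controls on each plate. Toxicity was measured by neutral red uptake (absorbance 510 nm, relative to untreated cells) 24 h after 9 days of treatment, giving TC50.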
# Hepatitis B virus [2] = experiment: Antiviral activity against HBV infected in human HepG2(2.2.15) cells assessed as inhibition of viral DNA replication by measuring HBsAg and HBeAg production after 9 days by EIA; assay type: functional, organism-based; conditions: HepG2 2.2.15, 216 h
# Summary of the method: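 Confluent 2.2.15 cells in RPMI 1640 with 2% FBS received test compounds daily (medium changed daily) for 8 consecutive days in a second protocol. Cells in the 24-well protocol were seeded at 1.0 × 10⁵ cells/mL in MEM with 10% FBS for 24 h. They were then exposed to drug for 9 days, with medium changed every 3 days. Supernatant HBsAg/HBeAg was read by EIA at days 6 and 9, and the test was run twice.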
# [3] = Selectivity index, ratio of TC50 for human HepG2(2.2.15) cells to IC50 for HBV
# Summary of the method: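 Calculated as TC50 (neutral red uptake in 2.2.15 cells) divided by IC50 (HBsAg/HBeAg inhibition by EIA in 2.2.15 cells).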
# Hepatitis B virus [4] = experiment: Antiviral activity against HBV infected in human HepG2(2.2.15) cells assessed as inhibition of viral DNA replication by measuring HBsAg and HBeAg production at TC50 after 9 days by EIA; assay type: functional, organism-based
Structure (SMILES),CC50 at 216 h [1] [µM],IC50 (Hepatitis B virus [2]) [µM],Selectivity Index [3],inhibition (Hepatitis B virus [4])
O=C(N[C@@H](Cc1ccccc1)C(=O)N[C@H](CO)Cc1ccccc1)c1ccc(CN2CCCC2)cc1,128,14.1,9.11,
COC(=O)[C@H](Cc1ccc(O)cc1)NC(=O)[C@H](Cc1ccccc1)NC(=O)c1ccncc1,867,5.39,161.01,
CC(=O)Nc1ccc(C(=O)N[C@@H](Cc2ccccc2)C(=O)N[C@H](CCl)Cc2ccccc2)cc1,30.1,0.71,42.26,
O=C(N[C@@H](Cc1ccccc1)C(=O)N[C@H](CO)Cc1ccccc1)c1ccc(CN2CCOCC2)cc1,157,13.9,11.25,
CC(=O)OC[C@H](Cc1ccccc1)NC(=O)[C@H](Cc1ccccc1)NC(=O)c1ccc(CN(C)C)cc1,508,,,inactive
COC(=O)[C@H](Cc1ccccc1)NC(=O)[C@H](Cc1ccccc1)NC(=O)c1ccc(NC(=O)CN2CCCC2)cc1,106,,,inactive
COC(=O)[C@H](Cc1ccc([N+](=O)[O-])cc1)NC(=O)[C@H](Cc1ccccc1)NC(=O)c1ccncc1,812,,,inactive
COC(=O)[C@H](Cc1ccccc1)NC(=O)[C@H](Cc1ccccc1)NC(=O)c1ccc(NC(=O)CN(C)C)cc1,111,,,inactive
CC(=O)Nc1ccc(C(=O)N[C@@H](Cc2ccc(O)cc2)C(=O)N[C@H](CO)Cc2ccccc2)cc1,749,,,inactive
CC(=O)OC[C@H](Cc1ccccc1)NC(=O)[C@H](Cc1ccccc1)NC(=O)c1ccc(CN2CCOCC2)cc1,609,,,inactive
COC(=O)[C@H](Cc1ccc([N+](=O)[O-])cc1)NC(=O)[C@H](Cc1ccc(O)cc1)NC(=O)c1ccncc1,238,,,inactive
CCOc1ccc(C[C@H](NC(=O)[C@H](Cc2ccccc2)NC(=O)c2ccccc2)C(=O)OC)cc1 (Bz-Phe-Tyr(Et)-OMe),818,14,58.61,
O=C(N[C@@H](Cc1ccc(O)cc1)C(=O)N[C@H](CO)Cc1ccccc1)c1ccncc1,612,,,inactive
COC(=O)[C@H](Cc1ccccc1)NC(=O)[C@H](Cc1ccccc1)NC(=O)c1ccc(OCCN(C)C)cc1,497,105,4.74,
CCC(=O)Nc1ccc(C(=O)N[C@@H](Cc2ccccc2)C(=O)N[C@@H](Cc2ccc([N+](=O)[O-])cc2)C(=O)OC)cc1 ({Propionyl-4Abz}-Phe-[Phe(4-NO2)]-OMe),147,4.37,33.53,
CN(C)CCOc1ccc(C(=O)N[C@@H](Cc2ccccc2)C(=O)N[C@H](CO)Cc2ccccc2)cc1,327,27.6,11.86,
COC(=O)[C@H](Cc1ccccc1)NC(=O)[C@H](Cc1ccccc1)NC(=O)c1ccncc1,1060,,,inactive
CCOc1ccc(C[C@H](NC(=O)[C@H](Cc2ccccc2)NC(=O)c2ccccc2)C(=O)O)cc1 (Bz-Phe-Tyr(Et)-OH),1010,,,inactive
CN(C)Cc1ccc(C(=O)N[C@@H](Cc2ccccc2)C(=O)N[C@H](CO)Cc2ccccc2)cc1,188,15.8,11.84,
CCCCOc1ccc(C[C@H](NC(=O)[C@H](Cc2ccccc2)NC(=O)c2ccccc2)C(=O)[O-])cc1.[Na+],979,64.6,15.2,
CCC(=O)Nc1ccc(C(=O)N[C@@H](Cc2ccccc2)C(=O)N[C@@H](Cc2ccccc2)C(=O)OC)cc1 ({Propionyl-4Abz}-Phe-Phe-OMe),258,2.85,90.45,
COC(=O)[C@H](Cc1ccccc1)NC(=O)[C@H](Cc1ccc(O)cc1)NC(=O)c1ccncc1,219,,,inactive
COC(=O)[C@H](Cc1ccc(O)cc1)NC(=O)[C@H](Cc1ccccc1)NC(=O)c1ccc(NC(C)=O)cc1 (Ac-[4Abz]-Phe-Tyr-OMe),771,9.06,85.09,
COc1ccc(C[C@H](NC(=O)[C@H](Cc2ccccc2)NC(=O)c2ccccc2)C(=O)[O-])cc1.[Na+] (Bz-Phe-Tyr(Me)-OH),184,20.5,8.99,
CCCCOc1ccc(C[C@H](NC(=O)[C@H](Cc2ccccc2)NC(=O)c2ccccc2)C(=O)OC)cc1,1150,174,6.6,
COC(=O)[C@H](Cc1ccccc1)NC(=O)[C@H](Cc1ccccc1)NC(=O)c1ccc(NC(=O)CCl)cc1 ({ClAc-4Abz}-Phe-Phe-OMe),223,,,inactive
O=C(N[C@@H](Cc1ccccc1)C(=O)N[C@H](CO)Cc1ccccc1)c1ccncc1,214,28.9,7.39,
